Laboratory results from ChEMBL document CHEMBL3352003, “Sulfonamides with Potent Inhibitory Action and Selectivity against the α-Carbonic Anhydrase from Vibrio cholerae” (ACS Med Chem Lett, 2014).

Test: Inhibition of Vibrio cholerae cytosolic carbonic anhydrase by stopped flow CO2 hydration assay
In short: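 Stopped-flow measurement of the enzyme-catalysed CO2 hydration activity; inhibition is reported as KI (nM).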

Compound	Ki [nM]
NCCCC(=O)NCc1ccc(S(N)(=O)=O)cc1	65.3
N=C(N)NCCCC(=O)NCc1ccc(S(N)(=O)=O)cc1	6.4
CC(=O)NC(CCCCN)C(=O)NCCc1ccc(S(N)(=O)=O)cc1 (stereo unspecified)	66.5
CC(C)(C)OC(=O)/N=C(\NCCCC(=O)NCCc1ccc(S(N)(=O)=O)cc1)NC(=O)OC(C)(C)C	95.2
CC(=O)NC(CCCCN/C(=N/C(=O)OC(C)(C)C)NC(=O)OC(C)(C)C)C(=O)NCc1ccc(S(N)(=O)=O)cc1 (stereo unspecified)	9.1
CC(C)(C)OC(=O)/N=C(\NCCCC(=O)NCc1ccc(S(N)(=O)=O)cc1)NC(=O)OC(C)(C)C	5.8
CC(=O)NC(CCCCN)C(=O)NCc1ccc(S(N)(=O)=O)cc1 (stereo unspecified)	29.1
CC(=O)NC(CCCCNC(=O)OC(C)(C)C)C(=O)NCCc1ccc(S(N)(=O)=O)cc1 (stereo unspecified)	76.7
N=C(N)NCCCC(=O)NCCc1ccc(S(N)(=O)=O)cc1	29.1
NCCCC(=O)NCCc1ccc(S(N)(=O)=O)cc1	77
CC(=O)NC(CCCCNC(=O)OC(C)(C)C)C(=O)NCc1ccc(S(N)(=O)=O)cc1 (stereo unspecified)	8.9
CC(=O)NC(CCCCNC(=O)OC(C)(C)C)C(=O)Nc1cccc(S(N)(=O)=O)c1 (stereo unspecified)	8.8
COC(=O)C(CCCCNC(=O)OCc1ccccc1)NC(=O)c1ccc(S(N)(=O)=O)cc1 (stereo unspecified)	6.2
CC(C)(C)OC(=O)NCCCC(=O)NCCc1ccc(S(N)(=O)=O)cc1	304
CC(C)(C)OC(=O)NCCCC(=O)NCc1ccc(S(N)(=O)=O)cc1	6.1
CC(=O)NC(CCCCN/C(=N/C(=O)OC(C)(C)C)NC(=O)OC(C)(C)C)C(=O)NCCc1ccc(S(N)(=O)=O)cc1 (stereo unspecified)	9.3
CC(C)(C)OC(=O)NCCCC(=O)Nc1cccc(S(N)(=O)=O)c1	7.6
CC(C)(C)OC(=O)NCCCC(=O)Nc1ccc(S(N)(=O)=O)cc1	6.9
CC(=O)NC(CCCCNC(=N)N)C(=O)NCCc1ccc(S(N)(=O)=O)cc1 (stereo unspecified)	36.8
CC(=O)NC(CCCCNC(=N)N)C(=O)NCc1ccc(S(N)(=O)=O)cc1 (stereo unspecified)	8.8
